# Test results as given in ChEMBL document CHEMBL2380239, “Novel ROS-activated agents utilize a tethered amine to selectively target acute myeloid leukemia” (Bioorg Med Chem Lett, 2013).
# What was measured:
# HeLa = test: Cytotoxicity against human HeLa cells after 48 hrs by MTT assay; assay type: functional, cell-based
# COLO 205 = test: Growth inhibition of human COLO205 cells after 48 hrs by sulforhodamine B assay; assay type: functional; conditions: COLO 205, 48 h
# In short: (§1)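 Run in the National Cancer Institute 60-cell-line panel screen. Viability was read by sulforhodamine B staining of total protein content, so it reflects cell number rather than metabolic activity. Values are reported as GI50.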
# T47D = test: Growth inhibition of human T47D cells after 48 hrs by sulforhodamine B assay; assay type: functional
# In short: (§2)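 Run within the National Cancer Institute 60-cell-line panel. Viability was read by sulforhodamine B staining of total cellular protein, as a measure of cell number rather than metabolic activity. GI50 values were taken from the panel data.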
# MDA-MB-435 = test: Growth inhibition of human MDA-MB-435 cells after 48 hrs by sulforhodamine B assay; assay type: functional; conditions: MDA-MB-435, 48 h; in short: as §1
# M14 = test: Growth inhibition of human M14 cells after 48 hrs by sulforhodamine B assay; assay type: functional; conditions: M14, 48 h; in short: as §1
# NCI-H23 = test: Growth inhibition of human NCI-H23 cells after 48 hrs by sulforhodamine B assay; assay type: functional; conditions: NCI-H23, 48 h; in short: as §1
# SNB-19 = test: Growth inhibition of human SNB19 cells after 48 hrs by sulforhodamine B assay; assay type: functional; conditions: SNB-19, 48 h; in short: as §2
# CAKI-1 = test: Growth inhibition of human CAKI-1 cells after 48 hrs by sulforhodamine B assay; assay type: functional; conditions: CAKI-1, 48 h; in short: as §1
# HL-60(TB) = test: Growth inhibition of human HL-60(TB) cells after 48 hrs by sulforhodamine B assay; assay type: functional; conditions: HL-60, 48 h
# In short: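 Tested through the National Cancer Institute's NCI-60 cell line panel screen. Viability was read by sulforhodamine B staining, which measures total cellular protein and so reflects cell number rather than metabolic activity. The value is reported as GI50.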
# CCRF-CEM = test: Growth inhibition of human CCRF-CEM cells after 48 hrs by sulforhodamine B assay; assay type: functional; in short: as §1
# SR = test: Growth inhibition of human SR cells after 48 hrs by sulforhodamine B assay; assay type: functional; in short: as §2
# SN12C = test: Growth inhibition of human SN12C cells after 48 hrs by sulforhodamine B assay; assay type: functional; in short: as §2
# Hs-578T = test: Growth inhibition of human Hs578T cells after 48 hrs by sulforhodamine B assay; assay type: functional; in short: as §1
# SK-MEL-28 = test: Growth inhibition of human SK-MEL-28 cells after 48 hrs by sulforhodamine B assay; assay type: functional; conditions: SK-MEL-28, 48 h; in short: as §1
# SNB-75 = test: Growth inhibition of human SNB75 cells after 48 hrs by sulforhodamine B assay; assay type: functional; conditions: SNB-75, 48 h; in short: as §2
# MCF7 = test: Growth inhibition of human MCF7 cells after 48 hrs by sulforhodamine B assay; assay type: functional; conditions: MCF7, 48 h; in short: as §1
# NCI-H226 = test: Growth inhibition of human NCI-H226 cells after 48 hrs by sulforhodamine B assay; assay type: functional; conditions: NCI-H226, 48 h; in short: as §1
# SF-268 = test: Growth inhibition of human SF268 cells after 48 hrs by sulforhodamine B assay; assay type: functional; conditions: SF-268, 48 h; in short: as §1
# OVCAR-4 = test: Growth inhibition of human OVCAR4 cells after 48 hrs by sulforhodamine B assay; assay type: functional; conditions: OVCAR-4, 48 h; in short: as §1
# SW-620 = test: Growth inhibition of human SW620 cells after 48 hrs by sulforhodamine B assay; assay type: functional; conditions: SW-620, 48 h; in short: as §2
# KM12 = test: Growth inhibition of human KM12 cells after 48 hrs by sulforhodamine B assay; assay type: functional; conditions: KM12, 48 h; in short: as §1
# [1] = Therapeutic index, ratio of IC50 for human CD34-positive blood stem/progenitor cells to IC50 for human MA9.3 cells; conditions: CD34-positive blood stem/progenitor cells versus MA9.3 cells, read-out: Ratio IC50
# In short: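 Cytotoxicity was measured in parallel on non-cancerous human CD34+ blood stem/progenitor cells (UCB) and on the MA9.3 AML line, which was made by introducing the MLL-AF9 oncogene into human CD34+ cells. The index is IC50 in CD34+ cells divided by IC50 in MA9.3, reported as mean ± error.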
# RPMI-8226 = test: Growth inhibition of human RPMI8226 cells after 48 hrs by sulforhodamine B assay; assay type: functional; conditions: RPMI-8226, 48 h; in short: as §1
# UO-31 = test: Growth inhibition of human UO31 cells after 48 hrs by sulforhodamine B assay; assay type: functional; conditions: UO-31, 48 h; in short: as §2
# TK-10 = test: Growth inhibition of human TK10 cells after 48 hrs by sulforhodamine B assay; assay type: functional; conditions: TK-10, 48 h; in short: as §2
# OVCAR-3 = test: Growth inhibition of human OVCAR3 cells after 48 hrs by sulforhodamine B assay; assay type: functional; conditions: OVCAR-3, 48 h; in short: as §1
# MDA-MB-468 = test: Growth inhibition of human MDA-MB-468 cells after 48 hrs by sulforhodamine B assay; assay type: functional; conditions: MDA-MB-468, 48 h; in short: as §1
# IGROV-1 = test: Growth inhibition of human IGROV1 cells after 48 hrs by sulforhodamine B assay; assay type: functional; conditions: IGROV-1, 48 h; in short: as §1
# 786-0 = test: Growth inhibition of human 786-0 cells after 48 hrs by sulforhodamine B assay; assay type: functional; conditions: 786-0, 48 h; in short: as §1
# HCT-116 = test: Growth inhibition of human HCT116 cells after 48 hrs by sulforhodamine B assay; assay type: functional; conditions: HCT-116, 48 h; in short: as §1
# [2] = Cytotoxicity against human CD34-positive blood stem/progenitor cells after 48 hrs by MTT assay; assay type: cell-based
# In short: (§3)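 Non-transformed human CD34+ blood stem/progenitor cells from umbilical cord blood were run alongside MA9.3, an AML line made by introducing the MLL-AF9 oncogene into human CD34+ cells. IC50 was determined on each cell type. Therapeutic index is the ratio between the MA9.3 and CD34+ IC50 values.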
# SF-539 = test: Growth inhibition of human SF539 cells after 48 hrs by sulforhodamine B assay; assay type: functional; conditions: SF-539, 48 h; in short: as §1
# SK-OV-3 = test: Growth inhibition of human SKOV3 cells after 48 hrs by sulforhodamine B assay; assay type: functional; conditions: SK-OV-3, 48 h; in short: as §1
# MDA-MB-231 = test: Growth inhibition of human MDA-MB-231 cells after 48 hrs by sulforhodamine B assay; assay type: functional; conditions: MDA-MB-231, 48 h; in short: as §1
# A498 = test: Growth inhibition of human A498 cells after 48 hrs by sulforhodamine B assay; assay type: functional; conditions: A498, 48 h; in short: as §1
# MOLT-4 = test: Growth inhibition of human MOLT4 cells after 48 hrs by sulforhodamine B assay; assay type: functional; conditions: MOLT-4, 48 h; in short: as §1
# RXF 393 = test: Growth inhibition of human RXF393 cells after 48 hrs by sulforhodamine B assay; assay type: functional; conditions: RXF 393, 48 h; in short: as §1
# SK-MEL-2 = test: Growth inhibition of human SK-MEL-2 cells after 48 hrs by sulforhodamine B assay; assay type: functional; conditions: SK-MEL-2, 48 h; in short: as §1
# OVCAR-5 = test: Growth inhibition of human OVCAR5 cells after 48 hrs by sulforhodamine B assay; assay type: functional; conditions: OVCAR-5, 48 h; in short: as §1
# NCI-H322M = test: Growth inhibition of human NCI-H322M cells after 48 hrs by sulforhodamine B assay; assay type: functional; in short: as §1
# U-251 = test: Growth inhibition of human U251 cells after 48 hrs by sulforhodamine B assay; assay type: functional; conditions: U-251, 48 h; in short: as §2
# [3] = Growth inhibition of human HCC2998 cells after 48 hrs by sulforhodamine B assay; assay type: functional; conditions: HCC 2998, 48 h; in short: as §1
# SK-MEL-5 = test: Growth inhibition of human SK-MEL-5 cells after 48 hrs by sulforhodamine B assay; assay type: functional; conditions: SK-MEL-5, 48 h; in short: as §1
# PC-3 = test: Growth inhibition of human PC3 cells after 48 hrs by sulforhodamine B assay; assay type: functional; conditions: PC-3, 48 h; in short: as §1
# OVCAR-8 = test: Growth inhibition of human OVCAR8 cells after 48 hrs by sulforhodamine B assay; assay type: functional; conditions: OVCAR-8, 48 h; in short: as §1
# UACC-62 = test: Growth inhibition of human UACC62 cells after 48 hrs by sulforhodamine B assay; assay type: functional; conditions: UACC-62, 48 h; in short: as §2
# BT-549 = test: Growth inhibition of human BT549 cells after 48 hrs by sulforhodamine B assay; assay type: functional; conditions: BT-549, 48 h; in short: as §1
# LOX IMVI = test: Growth inhibition of human LOXIMVI cells after 48 hrs by sulforhodamine B assay; assay type: functional; in short: as §1
# NCI-H522 = test: Growth inhibition of human NCI-H522 cells after 48 hrs by sulforhodamine B assay; assay type: functional; conditions: NCI-H522, 48 h; in short: as §1
# HCT-15 = test: Growth inhibition of human HCT15 cells after 48 hrs by sulforhodamine B assay; assay type: functional; conditions: HCT-15, 48 h; in short: as §1
# HT-29 = test: Growth inhibition of human HT-29 cells after 48 hrs by sulforhodamine B assay; assay type: functional; conditions: HT-29, 48 h; in short: as §1
# HOP-92 = test: Growth inhibition of human HOP92 cells after 48 hrs by sulforhodamine B assay; assay type: functional; conditions: HOP-92, 48 h; in short: as §1
# [4] = Cytotoxicity against human MA9.3 cells after 48 hrs by MTT assay; assay type: functional, cell-based; in short: as §3
# ACHN = test: Growth inhibition of human ACHN cells after 48 hrs by sulforhodamine B assay; assay type: functional; in short: as §1
# DU-145 = test: Growth inhibition of human DU145 cells after 48 hrs by sulforhodamine B assay; assay type: functional; conditions: DU-145, 48 h; in short: as §1
# [5] = Growth inhibition of human NCI-ADR-RES cells after 48 hrs by sulforhodamine B assay; assay type: functional; in short: as §1
# HOP-62 = test: Growth inhibition of human HOP62 cells after 48 hrs by sulforhodamine B assay; assay type: functional; conditions: HOP-62, 48 h; in short: as §1
# UACC-257 = test: Growth inhibition of human UACC257 cells after 48 hrs by sulforhodamine B assay; assay type: functional; conditions: UACC-257, 48 h; in short: as §2
# A549 = test: Growth inhibition of human A549/ATCC cells after 48 hrs by sulforhodamine B assay; assay type: functional; conditions: A549, 48 h; in short: as §1
compound,measurement,setting,value
CN(CCOc1ccc(O)cc1)Cc1ccccc1,IC50,HeLa,33000 nM
CN(CCCOc1ccccc1)c1ccccc1,IC50,HeLa,> 125000 nM
CN(CCCOc1ccc(O)cc1)c1ccccc1,GI50,COLO 205,13800 nM
same,GI50,T47D,4600 nM
same,GI50,MDA-MB-435,6600 nM
same,GI50,M14,1700 nM
same,GI50,NCI-H23,3000 nM
same,GI50,SNB-19,7900 nM
same,GI50,CAKI-1,300 nM
same,GI50,HL-60(TB),900 nM
same,GI50,CCRF-CEM,300 nM
same,GI50,SR,2500 nM
same,GI50,SN12C,3100 nM
same,GI50,Hs-578T,3100 nM
same,GI50,SK-MEL-28,12300 nM
same,GI50,SNB-75,3000 nM
same,GI50,MCF7,2600 nM
same,GI50,NCI-H226,10500 nM
same,GI50,SF-268,2200 nM
same,GI50,OVCAR-4,11700 nM
same,GI50,SW-620,1300 nM
same,GI50,KM12,4300 nM
same,selectivity ratio,[1],7.7
same,GI50,RPMI-8226,1200 nM
same,GI50,UO-31,400 nM
same,GI50,TK-10,8300 nM
same,GI50,OVCAR-3,4000 nM
same,GI50,MDA-MB-468,3300 nM
same,GI50,IGROV-1,4100 nM
same,GI50,786-0,1900 nM
same,GI50,HCT-116,3500 nM
same,IC50,[2],5400 nM
same,GI50,SF-539,600 nM
same,GI50,SK-OV-3,11500 nM
same,GI50,MDA-MB-231,6900 nM
same,GI50,A498,2600 nM
same,GI50,MOLT-4,2000 nM
same,GI50,RXF 393,2100 nM
same,GI50,SK-MEL-2,10500 nM
same,GI50,OVCAR-5,7800 nM
same,GI50,NCI-H322M,12600 nM
same,GI50,U-251,1700 nM
same,GI50,[3],11200 nM
same,GI50,SK-MEL-5,2100 nM
same,GI50,PC-3,2100 nM
same,GI50,OVCAR-8,1500 nM
same,GI50,UACC-62,2100 nM
same,GI50,BT-549,1700 nM
same,GI50,LOX IMVI,2800 nM
same,GI50,NCI-H522,2800 nM
same,GI50,HCT-15,3500 nM
same,GI50,HT-29,5600 nM
same,GI50,HOP-92,500 nM
same,IC50,HeLa,9000 nM
same,IC50,[4],700 nM
same,GI50,ACHN,300 nM
same,GI50,DU-145,2800 nM
same,GI50,[5],1500 nM
same,GI50,HOP-62,10500 nM
same,GI50,UACC-257,8100 nM
same,GI50,A549,2200 nM
